Common to all, as to assay type: functional, Salmonella enterica subsp. enterica serovar Enteritidis
Assay [1] relates to Salmonella enteritidis. Nature of the assay: Antimicrobial activity against Salmonella enterica serovar enteritidis isolate 5408 harboring gyrA D87Y mutant gene by Etest.
Assay [2] deals with Salmonella enteritidis. Briefly: Antimicrobial activity against ciprofloxacin-resistant Salmonella enterica serovar enteritidis isolate 5408-cip harboring gyrA D87Y, gyrB E466D, parE V461G mutant gene by Etest.
The subject of assay [3] is Salmonella enteritidis. Briefly: Antimicrobial activity against ramA::aph-deficient ciprofloxacin-resistant Salmonella enterica serovar enteritidis isolate 5408-cip harboring gyrA D87Y, gyrB E466D, parE V461G mutant gene by Etest. In outline: (§1)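 Deletions (acrB, marA, soxS or ramA) were moved from SL1344 mutants into the isolates by P22 phage transduction. Transductants were selected on LB agar with 50 µg/ml kanamycin, and insertion of the kanamycin resistance gene was confirmed by PCR. MICs were then determined by Etest.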

The subject of assay [4] is Salmonella enteritidis. Nature of the assay: Antimicrobial activity against acrB::aph-deficient ciprofloxacin-resistant Salmonella enterica serovar enteritidis isolate 5408-cip harboring gyrA D87Y, gyrB E466D, parE V461G mutant gene by Etest. In outline:
as §1

Assay [5] has as its system Salmonella enteritidis. Briefly: Antimicrobial activity against Salmonella enterica serovar enteritidis isolate 104 harboring gyrA D87Y mutant gene by Etest.
Assay [6] concerns Salmonella enteritidis. Nature of the assay: Antimicrobial activity against acrB::aph-deficient ciprofloxacin-resistant Salmonella enterica serovar enteritidis isolate 104-cip harboring gyrA D87Y,S83F mutant gene by Etest. In outline: as §1
In assay [7] the test system is Salmonella enteritidis. Briefly: Antimicrobial activity against marA::aph-deficient ciprofloxacin-resistant Salmonella enterica serovar enteritidis isolate 104-cip harboring gyrA D87Y,S83F mutant gene by Etest. In outline:
as §1

Assay [8] concerns Salmonella enteritidis. Briefly: Antimicrobial activity against soxS::aph-deficient ciprofloxacin-resistant Salmonella enterica serovar enteritidis isolate 104-cip harboring gyrA D87Y,S83F mutant gene by Etest. In short, it runs like this:
as §1

Assay [9] concerns Salmonella enteritidis. Briefly: Antimicrobial activity against Salmonella enterica serovar enteritidis isolate 104-cip harboring gyrA D87Y,S83F mutant gene by Etest.
Assay [10] concerns Salmonella enteritidis. Briefly: Antimicrobial activity against Salmonella enterica serovar enteritidis isolate CUH48 by Etest.
Assay [11] has as its system Salmonella enteritidis. Briefly: Antimicrobial activity against Salmonella enterica serovar enteritidis isolate 104 harboring gyrA gene by Etest.
In assay [12] the test system is Salmonella enteritidis. Nature of the assay: Antimicrobial activity against Salmonella enterica serovar enteritidis isolate 51 harboring gyrA D87Y mutant gene by Etest.
In assay [13] the test system is Salmonella enteritidis. Nature of the assay: Antimicrobial activity against ciprofloxacin-resistant Salmonella enterica serovar enteritidis isolate 5408-cip harboring gyrB gene gyrA D87Y, parE V461G mutant gene by Etest. In short, it runs like this:
(§2)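 Wild-type alleles of the target genes were carried on plasmids and introduced into the ciprofloxacin-selected mutants by electrotransformation. Transformants were selected on LB agar with 50 µg/ml kanamycin at 37°C overnight. Quinolone MICs of the transformants were read by Etest strips alongside those of the parent and mutant strains.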

In assay [14] the test system is Salmonella enteritidis. Briefly: Antimicrobial activity against ciprofloxacin-resistant Salmonella enterica serovar enteritidis isolate 5408-cip harboring gyrA gene, gyrB E466D, parE V461G mutant gene by Etest. In outline:
as §2

Assay [15] deals with Salmonella enteritidis. Nature of the assay: Antimicrobial activity against ciprofloxacin-resistant Salmonella enterica serovar enteritidis isolate 5408-cip harboring parE gene gyrA D87Y, gyrB E466D mutant gene by Etest. In outline:
as §2

For assay [16], the system named is Salmonella enteritidis. Briefly: Antimicrobial activity against acrB::aph-deficient Salmonella enterica serovar enteritidis isolate 104 harboring gyrA D87Y mutant gene by Etest. In outline:
as §1

The test system of assay [17] is Salmonella enteritidis. Nature of the assay: Antimicrobial activity against acrB::aph-deficient Salmonella enterica serovar enteritidis isolate 51 harboring gyrA D87Y mutant gene by Etest. In outline:
as §1

Assay [18] deals with Salmonella enteritidis. Nature of the assay: Antimicrobial activity against ciprofloxacin-resistant Salmonella enterica serovar enteritidis isolate 104-cip harboring gyrA gene by Etest. In short, it runs like this:
as §2

Assay [19] has as its system Salmonella enteritidis. Nature of the assay: Antimicrobial activity against Salmonella enterica serovar enteritidis isolate CUH52 by Etest.
Assay [20] has as its system Salmonella enteritidis. Briefly: Antimicrobial activity against acrB::aph-deficient Salmonella enterica serovar enteritidis isolate 5408 harboring gyrA D87Y mutant gene by Etest. In short, it runs like this:
as §1

Assay [21] has as its system Salmonella enteritidis. Nature of the assay: Antimicrobial activity against Salmonella enterica serovar enteritidis isolate 5408 harboring gyrA gene by Etest.
The subject of assay [22] is Salmonella enteritidis. Briefly: Antimicrobial activity against acrB::aph-deficient Salmonella enterica serovar enteritidis isolate 4931 harboring gyrA D87Y mutant gene by Etest. In outline:
as §1

Assay [23] concerns Salmonella enteritidis. Nature of the assay: Antimicrobial activity against acrB::aph-deficient Salmonella enterica serovar enteritidis isolate CUH60 harboring gyrA D87Y mutant gene by Etest. In short, it runs like this: as §1
For assay [24], the system named is Salmonella enteritidis. Briefly: Antimicrobial activity against Salmonella enterica serovar enteritidis isolate 58 harboring gyrA D87Y mutant gene by Etest.
Assay [25] relates to Salmonella enteritidis. Nature of the assay: Antimicrobial activity against Salmonella enterica serovar enteritidis isolate 54 harboring gyrA D87Y mutant gene by Etest.
The subject of assay [26] is Salmonella enteritidis. Nature of the assay: Antimicrobial activity against Salmonella enterica serovar enteritidis isolate NCTC 13349 by Etest.

Molecules are shown by their SMILES. In brackets after ≈: the same amount, converted by molar mass. Bounds are passed on as bounds.

The term MIC denotes the lowest concentration that inhibits growth of the organism. A lower MIC goes with a more susceptible organism. On to `O=C(N[C@H](CO)[C@H](O)c1ccc([N+](=O)[O-])cc1)C(Cl)Cl` [CHLORAMPHENICOL], for which the MIC in the assay on Salmonella enteritidis [1] was determined as 3 µg/mL (≈ 9.28 µM); against Salmonella enteritidis [2], 16 µg/mL (≈ 49.5 µM); against Salmonella enteritidis [3], 3 µg/mL (≈ 9.28 µM); in the assay with Salmonella enteritidis [4], 0.5 µg/mL (≈ 1.55 µM); with Salmonella enteritidis [5], 2 µg/mL (≈ 6.19 µM); in the assay with Salmonella enteritidis [6] it was 0.75 µg/mL (≈ 2.32 µM). Moreover, the MIC in the assay on Salmonella enteritidis [7] came out at 3 µg/mL (≈ 9.28 µM); with Salmonella enteritidis [8] it was 1.5 µg/mL (≈ 4.64 µM); with Salmonella enteritidis [9], 96 µg/mL (≈ 297 µM).
Regarding `O=C(O)c1cn(C2CC2)c2cc(N3CCNCC3)c(F)cc2c1=O` [CIPROFLOXACIN], the MIC was 0.016 µg/mL (≈ 0.0483 µM) against Salmonella enteritidis [10]; 0.047 µg/mL (≈ 0.142 µM) in the assay on Salmonella enteritidis [11]; 0.19 µg/mL (≈ 0.573 µM) with Salmonella enteritidis [12]; 3 µg/mL (≈ 9.05 µM) in the assay with Salmonella enteritidis [13]; 1 µg/mL (≈ 3.02 µM) against Salmonella enteritidis [14]; > 32 µg/mL in the assay with Salmonella enteritidis [15]. In addition, the MIC with Salmonella enteritidis [16] was found to be 0.032 µg/mL (≈ 0.0966 µM); in the assay with Salmonella enteritidis [3] it was 4 µg/mL (≈ 12.1 µM); against Salmonella enteritidis [17], 0.032 µg/mL (≈ 0.0966 µM); in the assay with Salmonella enteritidis [4], 0.5 µg/mL (≈ 1.51 µM); in the assay on Salmonella enteritidis [18] it was 0.094 µg/mL (≈ 0.284 µM); in the assay with Salmonella enteritidis [19], 0.016 µg/mL (≈ 0.0483 µM). The MIC in the assay with Salmonella enteritidis [20] stood at 0.047 µg/mL (≈ 0.142 µM); against Salmonella enteritidis [21], 0.032 µg/mL (≈ 0.0966 µM); in the assay with Salmonella enteritidis [6], 0.38 µg/mL (≈ 1.15 µM); with Salmonella enteritidis [22], 0.047 µg/mL (≈ 0.142 µM); in the assay with Salmonella enteritidis [7], 4 µg/mL (≈ 12.1 µM); with Salmonella enteritidis [23] it was 0.032 µg/mL (≈ 0.0966 µM). Also, the MIC came to 0.125 µg/mL (≈ 0.377 µM) in the assay on Salmonella enteritidis [24], 1.5 µg/mL (≈ 4.53 µM) in the assay with Salmonella enteritidis [8], 0.19 µg/mL (≈ 0.573 µM) against Salmonella enteritidis [25] and 0.023 µg/mL (≈ 0.0694 µM) in the assay on Salmonella enteritidis [26].
As for `CC1(C)S[C@@H]2[C@H](NC(=O)[C@H](N)c3ccccc3)C(=O)N2[C@H]1C(=O)O` [AMPICILLIN], the MIC in the assay on Salmonella enteritidis [1] came out at 1 µg/mL (≈ 2.86 µM); in the assay on Salmonella enteritidis [2], 4 µg/mL (≈ 11.4 µM); with Salmonella enteritidis [3], 1 µg/mL (≈ 2.86 µM); in the assay on Salmonella enteritidis [4], 0.094 µg/mL (≈ 0.269 µM); in the assay on Salmonella enteritidis [5], 1 µg/mL (≈ 2.86 µM); against Salmonella enteritidis [6], 0.125 µg/mL (≈ 0.358 µM). Moreover, the values for the MIC with Salmonella enteritidis [7], with Salmonella enteritidis [8] and in the assay with Salmonella enteritidis [9] were 1.5 µg/mL (≈ 4.29 µM), 0.5 µg/mL (≈ 1.43 µM) and 16 µg/mL (≈ 45.8 µM), respectively.
For `CN(C)[C@@H]1C(O)=C(C(N)=O)C(=O)[C@@]2(O)C(O)=C3C(=O)c4c(O)cccc4[C@@](C)(O)[C@H]3C[C@@H]12` [TETRACYCLINE], the MIC stood at 1 µg/mL (≈ 2.25 µM) in the assay with Salmonella enteritidis [1]; 1.5 µg/mL (≈ 3.38 µM) against Salmonella enteritidis [2]; 1 µg/mL (≈ 2.25 µM) with Salmonella enteritidis [3]; 0.094 µg/mL (≈ 0.212 µM) against Salmonella enteritidis [4]; 1 µg/mL (≈ 2.25 µM) in the assay on Salmonella enteritidis [5]; 0.25 µg/mL (≈ 0.563 µM) against Salmonella enteritidis [6]. For the same compound, the MIC against Salmonella enteritidis [7] amounted to 1.5 µg/mL (≈ 3.38 µM); with Salmonella enteritidis [8] it was 0.75 µg/mL (≈ 1.69 µM); with Salmonella enteritidis [9], 12 µg/mL (≈ 27 µM).

The values above are taken from ChEMBL document CHEMBL1629649, “Multiple regulatory pathways associated with high-level ciprofloxacin and multidrug resistance in Salmonella enterica serovar enteritidis: involvement of RamA and other global regulators” (2009).
